Laboratory results published in ChEMBL document CHEMBL4431364, “Discovery and synthetic optimization of a novel scaffold for hydrophobic tunnel-targeted autotaxin inhibition” (Bioorg Med Chem, 2016).

How the values were obtained:
[1] = biological target: T1, Autotaxin (Homo sapiens, UniProt Q13822); assay: Inhibition of C-terminal FLAG tagged human recombinant ATX expressed in insect sf9 cells at 10 uM using FS-3 as substrate measured every 2 mins for 60 mins by FRET assay
Method in brief: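 10 μM compound with 10 nM human FLAG-fusion ATX in pH 8.0 Tris buffer (30 μM BSA, 1 mM CaCl2, 1 mM MgCl2, 5 mM KCl, 140 mM NaCl) and 1 μM FS-3. Fluorescence at ex 485/em 520 nm read every 2 min for 60 min at 37 °C. Normalized to no-ATX (0%) and ATX without compound (100%). Triplicate.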

[2] = biological target: T1, Autotaxin; assay: Inhibition of C-terminal FLAG tagged human recombinant ATX expressed in insect sf9 cells at 10 uM using pNP-TMP as substrate measured every 2 mins for 60 mins by absorbance

| SMILES | inhibition [1] [%] | inhibition [2] [%] |
| --- | --- | --- |
| O=S(=O)(c1cc(-c2ccon2)cs1)N1CCN(Cc2ccc3c(c2)OCO3)CC1 | 13.4 | – |
| O=C(COc1ccccc1F)N1CCN(c2cccc([N+](=O)[O-])c2)CC1 | 15.2 | – |
| Cc1cc(C)c(C)c(S(=O)(=O)N2CCN(c3ncnc4sc(C)c(C)c34)CC2)c1C | 19.8 | – |
| Cc1nn(-c2ccccc2)c(O)c1/N=C1\C(=O)N(C)c2ccc(Br)cc21 | 1.44 | – |
| O=C(COc1ccccc1Cl)N1CCN(c2cccc([N+](=O)[O-])c2)CC1 | 41.9 | 4.9 |
| O=C(COc1ccc(F)cc1)N1CCN(c2cccc([N+](=O)[O-])c2)CC1 | 48.1 | 8.9 |
| CC(C)/C=C/C(=O)N1CCN(C(=O)C2CCC3C4CC=C5CC(O)CCC5(C)C4CCC23C)CC1 (stereo not drawn) | 13.3 | – |
| Cc1cc(C(=O)CSc2ccc(Cl)cc2)cc(C)c1OC(=O)N(C)C | 6.06 | – |
| O=C(CCCc1ccc([N+](=O)[O-])cc1)N1CCN(c2ccccc2F)CC1 | 25.6 | – |
| O=C(COc1ccc(F)cc1)N1CCN(c2ccccc2[N+](=O)[O-])CC1 | 42.4 | 19.9 |
| O=C(O)c1ccccc1N1CCN(C(=O)COc2cccc(F)c2)CC1 | -5.5 | -4.8 |
| O=C(O)c1ccccc1N1CCN(C(=O)COc2ccccc2F)CC1 | -7.6 | -5.7 |
| Cc1cc(C(F)(F)F)nc2sc3c(c12)NC(c1c(Br)cnn1C)NC3=O (stereo not drawn) | -1.36 | – |
| O=C(COc1ccccc1Cl)N1CCN(c2ccc([N+](=O)[O-])cc2)CC1 | 46.1 | – |
| O=C(O)c1ccc(N2CCN(C(=O)COc3ccccc3C(F)(F)F)CC2)cc1 | 10.9 | -0.8 |
| O=C(O)c1ccccc1N1CCN(C(=O)COc2ccc(F)cc2)CC1 | 11.5 | -7.2 |
| O=C(O)c1ccccc1N1CCN(C(=O)COc2cccc(Cl)c2)CC1 | 24.4 | -3.3 |
| Cc1c(Cl)c(-c2nnc(NCC(C)C)s2)nn1C | 7.92 | – |
| O=C(COc1cccc(F)c1)N1CCN(c2ccccc2[N+](=O)[O-])CC1 | 39.5 | 18.2 |
| CC(C)(C)CN(Cc1cccc(CN)c1)C(=O)c1ccc(-c2ccccc2)nc1 | 32.5 | – |
| O=S(=O)(c1ccc(OC(F)(F)F)cc1)N1CCC(N2CCN(c3ccccc3F)CC2)CC1 | 8.43 | – |
| O=C(Nc1ccccc1)N1CC(O)C(N2CCN(Cc3ccccc3)CC2)C1 (stereo not drawn) | 2.55 | – |
| O=C(O)c1ccccc1N1CCN(C(=O)COc2ccc(Cl)cc2Cl)CC1 | 27.6 | -7.9 |
| O=C1N=C(Nc2ccccc2)SC1Cc1ccc(-c2cccc(Br)c2)o1 (stereo not drawn) | -0.74 | – |
| CC[n+]1c(Cc2nn3c(C)cc(C)nc3[n+]2CC)nn2c(C)cc(C)nc21 | 2.48 | – |
| O=C(COc1ccccc1F)N1CCN(c2ccccc2[N+](=O)[O-])CC1 | 25.6 | -1.8 |
| Cc1cc(NC(=O)CSc2nc3sc4c(c3c(=O)[nH]2)CCC(C)C4)no1 (stereo not drawn) | 11 | – |

| SMILES | inhibition [1] [%] | inhibition [2] [%] |
| --- | --- | --- |
| CN(C)CCCCN(CCCN(C)C)Cc1cccc2ccccc12 | 36.2 | – |
| O=C(COc1cccc(C(F)(F)F)c1)N1CCN(c2ccccc2[N+](=O)[O-])CC1 | 49.2 | 35.4 |
| C=C(Br)C(=O)N1CCN(C(=O)CCSc2ccc3ccccc3c2)CC1 | 46.4 | – |
| Clc1ccc(Cl)c2c1CC(N1CCN(c3ncccn3)CC1)S2 (stereo not drawn) | 9.03 | – |
| Cc1ccc2cc(C#N)c(N3CCCN(C(=O)c4ccc(F)cc4F)CC3)nc2c1 | 46.4 | – |
| O=C(O)c1ccccc1N1CCN(C(=O)COc2cccc(C(F)(F)F)c2)CC1 | 41.3 | -3.5 |
| CC(C)COc1cnc(SSc2ncc(OCC(C)C)cn2)nc1 | 20.6 | – |
| Cn1ncc2c1ncn1nc(-c3ccc(Cn4cc(Cl)cn4)o3)nc21 | -1.86 | – |
| CCCCC(CC)C(=O)Nc1nnc(C2CCCCC2)s1 (stereo not drawn) | 7.68 | – |
| COC(CNCc1cc(Cl)c(CNCC(OC)OC)cc1Cl)OC | 18.6 | – |
| O=c1/c(=C/C=C/c2ccc([N+](=O)[O-])o2)sc2nc3ccccc3n12 | 5.82 | – |
| CSc1cccc2c(C)cc(N3CCN(c4ccc(F)cc4)CC3)nc12 | 9.17 | – |
| O=C(COc1ccccc1Cl)N1CCN(c2ccccc2[N+](=O)[O-])CC1 | 47.1 | 18.7 |
| Cc1cc(NC(=O)CSc2nc3sc4c(c3c(=O)[nH]2)CCC(C(C)(C)C)C4)no1 (stereo not drawn) | 15.4 | – |
| CCOc1ccc(N2C(=O)/C(=C3\C(=O)Nc4ccc(Br)cc43)SC2=S)cc1 | -3.35 | – |
| O=C(O)c1cccc(N2CCN(C(=O)COc3ccccc3Cl)CC2)c1 | 42 | 11.5 |
| Cc1nc(N2CCN(c3ccccc3F)CC2)c2c(C)c(C)sc2n1 | -2.48 | – |
| CCCCCCCCCCCC[N+](C)(C)CC(O)C(O)C(O)C(O)CO (stereo not drawn) | 36.7 | – |
| CC(C)(C)CN(Cc1cccc(CN)c1)C(=O)c1ccc(-c2ccc(F)cc2)nc1 | 19.8 to 42.8 | – |
| O=C(O)c1ccc(N2CCN(C(=O)COc3ccc(Cl)cc3Cl)CC2)cc1 | 23.9 | 9.7 |
| O=C(c1ccco1)N1CCN(C(=O)C2CCCN2C(=O)CC2C=CCC2)CC1 (stereo not drawn) | 5.7 | – |
| O=C(O)c1ccccc1N1CCN(C(=O)COc2ccccc2C(F)(F)F)CC1 | 17.3 | 4.6 |
| O=C(O)c1ccc(N2CCN(C(=O)COc3ccccc3Cl)CC2)cc1 | 27.6 | 7.3 |
| O=C(COc1cccc(Cl)c1)N1CCN(c2ccccc2[N+](=O)[O-])CC1 | 42.7 | 24.9 |
| O=C(COc1ccccc1F)N1CCN(c2ccc([N+](=O)[O-])cc2)CC1 | 35.2 | – |
| Cn1ncc(Cl)c1C(=O)NC1CCC(C(C)(C)C)CC1 (stereo not drawn) | 15 | – |
| CCN1CCN(c2cc(C)c3ccc(Cl)cc3n2)CC1 | 14.2 | – |

Now from value to compound:

| inhibition [1] [%] | inhibition [2] [%] | SMILES |
| --- | --- | --- |
| 40.8 | – | Cc1ccccc1Nc1nc(C2(C)CC3(CC(COCC(C)C)OC3=O)C(=O)O2)cs1 (stereo not drawn) |
| 21.7 | – | CCc1ccc2c(c1)c1nnc(SCC(=O)Nc3nnc(C(C)C)s3)nc1n2C |
| 46.7 | 27.8 | O=C(O)c1ccc(N2CCN(C(=O)COc3cc(Cl)cc(Cl)c3)CC2)cc1 |
| 4.63 | – | Cc1cc(OCC(=O)Nc2ccc(-c3nc4ncccc4o3)cc2)ccc1Cl |
| 3.59 | – | N#C/C(=C\c1ccc(-c2cc([N+](=O)[O-])ccc2Cl)o1)C(=O)Nc1ccccc1C(=O)O |
| 32.8 | – | CC(C)CC1C(=O)NC(C)CN1C(=O)c1ccc(-c2ccccc2)cc1 (stereo not drawn) |
| 17.5 | – | CCc1nc(C)cc(NCC(=O)C2(O)CC3(C)CCC4C5C=CC(=O)C=C5CCC45C3C25)c1O (stereo not drawn) |
| 25.5 | – | COc1ccc2oc(C(=O)NCCNC(=O)C3C(C=C(C)C)C3(C)C)cc2c1 (stereo not drawn) |
| 6.06 | – | CCCC#CC(=O)NCC(=O)Nc1ccc2c3c(cccc13)-c1ccccc1-2 |
| 6.68 | – | COc1ccc(/C(N)=N/OC(=O)COc2ccc(C(C)(C)C)cc2Br)cc1OC |
| -2.55 | – | COc1ccc(/C=N/c2cc(C)ccc2C)cc1OC |
| 16.9 | – | COc1cc(C(=O)Nc2ccc(C(C)=O)cc2)c(Br)c(OC)c1OC |
| 10.7 | – | CC(C)(C)c1ccc(NC(=O)COC(=O)c2ccc([N+](=O)[O-])s2)cc1 |
| 0.9 | -6.5 | O=C(O)c1ccc(N2CCN(C(=O)COc3ccc(F)cc3)CC2)cc1 |
| 13.4 | – | Cc1ccc2cc3c(nc2c1)sc1c(SCC(=O)NCc2ccco2)ncnc13 |
| 12.1 | – | CC(C)c1ccc(NC(=O)c2cc([N+](=O)[O-])ccc2Cl)cc1 |
| 0.32 | – | COc1ccc(C(=O)Oc2c(Br)cc(Br)c3cccnc23)cc1 |
| 6.54 | – | Cc1c(Br)cc(C(=O)OCC(=O)c2ccccc2)c(C)c1C |
| 10.5 | – | C=C(C)c1cccc(C(C)(C)NC(=O)N2CCN(C(=O)OCC)CC2)c1 |
| 30.3 | – | CON1CC/C(=C\c2cc(C(C)(C)C)c3c(c2)C(C)(C)CO3)C1=O |
| 9.16 | – | CCCCOCCCNc1cc(-c2cccc(C)c2)ncn1 |

| inhibition [1] [%] | inhibition [2] [%] | SMILES |
| --- | --- | --- |
| 6.1 | – | O=C(O)c1ccc(N2CCN(C(=O)COc3ccccc3F)CC2)cc1 |
| 46 | 7.9 | O=C(O)c1ccc(N2CCN(C(=O)COc3ccc(C(F)(F)F)cc3)CC2)cc1 |
| 34.7 | – | CCc1ccc(OCC(=O)Nc2ccc(-c3nc4ccccc4o3)cc2)cc1 |
| 43.4 | – | Cn1cc(Cl)c(C2NN=C(SCC(=O)Nc3ccc(C(C)(C)C)cc3)S2)n1 (stereo not drawn) |
| -4.83 | – | COc1ccc(C2OCC3OC(OC)C(O)C(O)C3O2)cc1OCc1ccccc1 (stereo not drawn) |
| 35.1 | – | CCc1cc2c(cc(C(=O)NCCc3ccc(OC)c(OC)c3)n2C)s1 |
| 7.68 | – | Cc1oc(C(C)(C)C)cc1C(=O)NCCNC(=O)c1cc(C(C)(C)C)oc1C |
| 10.8 | 10.9 | O=C(O)c1cccc(N2CCN(C(=O)COc3ccccc3F)CC2)c1 |
| 10.5 | – | CC1=NC(c2cccc(C)c2)C(O)=C1/C=C1/C(=O)N(c2ccc(C)cc2C)N=C1C (stereo not drawn) |
| -0.74 | – | COc1ccccc1N1CCN(/N=C(\C)c2ccc3ccccc3c2)CC1 |
| -8.29 | – | CCC(C)c1ccc(OCC(=O)Nc2cc(OC)c(OC)cc2C(=O)O)cc1 (stereo not drawn) |
| -2.35 | – | COC(=O)c1sc(NC(=O)c2cc(C)ccc2Cl)c(C#N)c1C |
| 43 | – | O=C(O)c1ccc(N2CCN(C(=O)COc3cccc(C(F)(F)F)c3)CC2)cc1 |
| 8.67 | – | Cc1ccc(SCC(=O)Nc2ccc(C(=O)NC(C)(C)C)cc2)cc1 |
| 15.6 | – | CCOC(=O)c1c(C)[nH]c(C(=O)OCC(=O)NCc2ccco2)c1C |
| 4.83 | – | COc1ccc(N2C(=O)/C(=C/c3ccc(O)c([N+](=O)[O-])c3)SC2=S)cc1 |
| -0.99 | – | Cn1ncc2c(Cl)nc(-c3cc4cc([N+](=O)[O-])ccc4o3)nc21 |
| 32.3 | – | O=C(O)c1ccc(N2CCN(C(=O)COc3cccc(F)c3)CC2)cc1 |
| 4.09 | – | CCOc1ccc(N2C(=O)/C(=C\c3sccc3C)C(C(=O)OC)=C2C)cc1 |
| 38 | – | CCCCOc1ccc(S(=O)(=O)N2CC(NCc3ccco3)CC2C(=O)CNO)cc1 (stereo not drawn) |
